An excerpt weighted towards active compounds, which were near 2.2% of everything screened.
IEC-6 tox: cytotoxicity in IEC-6 intestinal epithelial cells, primary screen, cytotoxicity control for KLF5 inhibitor project, cell-based, luminescence; IEC-6 cytotoxicity, luminescence viability; inhibition, % at 5 µM; hit rate 0.78% among 290,000; AID 1825, 2009; in the data active = inhibition above about 22%;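 also: 0% = plate median of test compound wells and 100% = cytotoxic reference compound wells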
APP 5UTR inh: inhibitors of APP translation via 5'UTR reporter, primary screen, APP 5'UTR luciferase, SH-SY5Y cells; SH-SY5Y APP 5'UTR-luciferase reporter, luminescence; inhibition, % at 2 µM; hit rate 0.82% among 190,000;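 active = inhibition above a set limit, derived from the sample mean plus 3 SD, cut at about 45% in these data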
MT stabilize HCS: microtubule stabilizers in HeLa cells, primary screen, imaging, high-content imaging. HeLa tubulin immunostaining HCS, 24 h; share of cells brighter than vehicle mean+2SD. % tubulin-high responders, % at 10 µM. hit rate 0.83% among 200,000;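 active = plate Z-score above 3 for both tubulin-high and condensed-nucleus cell shares, with cell loss under 80%, at 10 µM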;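 also: anti alpha tubulin signal scored within the nucleus-defined area of each cell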
BaF3 tox: parental Ba/F3 cell viability inhibition, counter-screen for JAK2V617F inhibitor project, murine pro-B, CellTiter-Glo luminescence; hit rate 1.1% among 220,000; CellTiter-Glo ATP luminescence; inhibition, % at 5.6 µM; AID 1486, 2009;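 active = inhibition above a per-campaign cutoff, the mean inhibition of all tested compounds plus 3 SD, cut at about 27% in these data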;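 also: 0% = DMSO wells and 100% = JAK Inhibitor I control wells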
b-catenin transl: modulators of beta-catenin nuclear translocation, primary screen, imaging, HeLa cells, immunofluorescence, high-content. nuclear translocation activity, % at 5 µM. hit rate 0.3% among 190,000;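 active = nuclear translocation activity above 50% at 5 µM, with a well cell count of 50 or more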;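 also: per-cell ratio of nuclear to cytoplasmic median beta-catenin stain intensity; plate controls were DMSO negative control for no effect and GSK-3 inhibitor IX positive control for full effect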
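Test system: human HeLa cells, native beta-catenin. Compound dosing: 5 µM primary single dose, 0.1% DMSO, 0.02–20 µM confirmation series. Incubation: compound exposure 24 h at 37°C. Detection: beta-catenin immunostaining with DAPI counterstain, 20x imaging, 6 fields/well. Read-out basis: Nuclear/cytoplasmic beta-catenin signal ratio, % activation.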
Ba/F3 V617F tox: reduced viability of JAK2V617F-dependent Ba/F3 cells, primary screen, JAK2V617F inhibitor project, cell-based, Ba/F3 EpoR-JAK2V617F, luminescence. ATP luminescence. inhibition, % at 5.6 µM. hit rate 1.1% among 220,000. AID 1446, 2008;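 active = inhibition above the campaign mean plus 3 SD over all tested compounds, cut at about 24% in these data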;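 also: cytokine-independent growth of Ba/F3 cells driven by EpoR plus mutant JAK2; 0% = DMSO-treated cells and 100% = JAK inhibitor I control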
Numbers without * were called inactive; . = no result given.

SMILES | IEC-6 tox | APP 5UTR inh | MT stabilize HCS | BaF3 tox | b-catenin transl | Ba/F3 V617F tox
CSc1ccc(C(=O)C2CCCN(Cc3ccc(N4CCNC4=O)cc3)C2)cc1 (centres undefined) | 2.2 | -4.8 | 13.9* | 3.4 | 6.6 | 1.3
CCOC(=O)N1CCN(C(=O)CSc2ccc3nnc(-c4ccccn4)n3n2)CC1 | 2.6 | -8.3 | 1.8 | 9.8 | -1.1 | 2.0
CCCc1nc2c(=O)n(C)c(=O)nc-2n(C)n1 | 18.6 | 30.2 | 20.4* | 85.5* | 3.3 | 73.1*
CC(C)c1csc(CN2CCCC(CCC(=O)NCc3ccccc3F)C2)n1 (centres undefined) | 6.5 | -18.0 | 24.9* | 7.1 | 2.8 | 2.9
COc1ccccc1NC(=O)NC1CCCCCCC1 | -1.4 | . | . | . | . | .
O=C1CCN(S(=O)(=O)c2ccccc2)CCN1CCOCc1ccc(F)cc1 | . | . | . | . | 70.0* | .
Cc1nc(-c2cnn(-c3ccccc3)c2)c2cc(C)oc2n1 | 1.5 | 14.4 | 3.0 | 5.6 | . | -1.2
Oc1c(Cl)cc(Cl)cc1/C=N/Nc1ncc(Br)cn1 | 1.5 | 81.0* | 2.1 | 8.6 | -0.6 | 1.4
COc1cccc(OC)c1C(=O)Nc1ccc2c3c(cccc13)CC2 | 14.4 | 4.3 | 3.4 | 7.5 | 0.3 | 4.8
CC(=O)/C=C/n1c(=S)oc2ccccc21 | 6.5 | 86.6* | 1.9 | 4.7 | -1.4 | 15.5
COC(=O)c1ccc(-c2nc3ccc(C)cc3o2)cc1 | -4.6 | -25.2 | 52.1* | 4.0 | 0.1 | 0.6
Cc1ccc(-c2cc(-c3ccc(C)cc3O)[nH]n2)cc1 | -9.1 | . | . | . | . | .
CCS(=O)(=O)c1ccc(OC)c(N=Nc2ccc(O)c3ncccc23)c1 | -6.6 | 67.4* | 1.1 | 6.9 | 0.2 | 1.9
COc1ccc2nc(NC(=O)CN3CCN(C)CC3)sc2c1 | -2.4 | -1.2 | 2.5 | 2.6 | -3.4 | -1.8
O=[N+]([O-])c1ccc(N/N=C/c2ccc[nH]2)cc1 | 5.7 | 65.0* | 2.3 | 33.1* | 0.9 | 60.2*
O=[N+]([O-])c1ccccc1N/N=C/c1c[nH]c2ccccc12 | 15.8 | -173.3 | 1.6 | 3.7 | . | -0.2
O=C(CN1CCN(c2ccccc2Cl)CC1)NC1CCCc2ccccc21 (centres undefined) | -2.1 | -18.8 | 2.8 | 3.4 | -0.2 | 1.9
CCc1ccc(NC(=S)N(Cc2ccc(Cl)cc2)Cc2ccc(C(=O)O)cc2)cc1 | -7.7 | -3.3 | 2.1 | 0.4 | -0.4 | -3.2
CC[n+]1c(/C=C2/C=C(C)CC(C)(C)C2)sc2ccc(OC)cc21 | -8.3 | 0.3 | 1.5 | 59.3* | 2.4 | 63.9*
OC(CNCCc1ccc(Cl)cc1)COCc1ccco1 (centres undefined) | -4.4 | 1.0 | 3.1 | 93.6* | . | -0.9
CO/N=C\CC(=O)Nc1ccc(Oc2ccccc2)cc1 | 10.2 | 68.5* | 26.9* | 2.4 | 164.8* | 1.7
CCn1c(SCC(=O)Nc2ccc(N(C)C)cc2)nnc1-c1ccco1 | 1.4 | . | . | . | . | .
COc1ccc(-c2cnnc(N/N=C/c3c(C)nn(-c4ccccc4)c3Cl)n2)cc1 | 5.8 | 62.0* | 17.5 | 4.5 | 0.7 | 4.5
O=C(N/N=C/c1cccc([N+](=O)[O-])c1)C(=O)N1CCCCCC1 | -3.0 | . | . | . | . | .
CCc1cccc(CC)c1-n1c(-c2cccnc2)n[nH]c1=S | -3.1 | -12.5 | 3.4 | 3.9 | -9.0 | 0.7
SMILES | IEC-6 tox | APP 5UTR inh | MT stabilize HCS | BaF3 tox | b-catenin transl | Ba/F3 V617F tox
COc1cc(C(=O)NCCOc2cccc3cccnc23)cc(OC)c1OC | 16.6 | -1.0 | 39.6* | 8.6 | 41.4 | 2.7
N#Cc1c(C(F)(F)F)cc(-c2cccs2)nc1SCc1cccnc1 | 0.8 | -9.4 | 42.1* | 7.4 | . | -0.4
c1ccc2c(c1)ccc1ncccc12 | -0.3 | 17.8 | 2.1 | 7.1 | -0.9 | -0.5
Cc1ccc(OCCN2CCN(c3ncnc4sc(C)c(C)c34)CC2)cc1 | 3.5 | . | 0.9 | 27.9* | -9.7 | 8.9
CN(CC1CCCO1)S(=O)(=O)c1ccc(C(=O)Nc2ccccc2F)cc1 (centres undefined) | -6.1 | . | . | . | . | .
COc1ccc(Nc2nc(-c3c(C)nc4ncccn34)cs2)cc1 | 86.2* | 94.1* | 14.3* | 82.5* | 55.8* | 82.5*
COc1cc([N+](=O)[O-])ccc1NC(=O)Nn1cnnc1 | -3.9 | . | . | . | . | .
O=C1C2C3C=CC(CO)(O3)C2C(=O)N1c1ccccc1-c1ccccc1 (centres undefined) | 8.2 | 70.5* | 2.0 | 0.2 | -2.6 | 2.7
Cc1ccc(NC2CCCN(C(=O)c3ccoc3C)C2)cc1C (centres undefined) | -3.8 | . | . | . | . | .
COC(=O)c1c(NC(=O)c2ccccc2N(C)S(=O)(=O)c2ccccc2)sc2c1CCCC2 | 5.7 | . | 22.4* | 4.6 | 2.5 | -1.9
COc1ccc(C#Cc2ccc3c(=O)c4ccccc4n(C)c3c2)cc1 | 0.5 | . | . | . | . | .
COc1cccc(CCNC(=O)c2cc(COc3c(F)cccc3F)on2)c1 | 2.6 | . | . | . | . | .
Cc1ccc(C)c(Oc2nnnn2-c2ccccc2)c1 | -4.7 | 9.4 | 5.3 | 6.6 | 1.8 | 1.4
Cc1ccsc1C1Nc2ccc3ncccc3c2C2=C1C(=O)CC(C)(C)C2 (centres undefined) | 8.5 | -7.9 | 36.9* | 0.9 | -2.0 | -1.3
CCC1C/C(=C\c2cccnc2)C(=O)/C(=C/c2cccnc2)C1 (centres undefined) | 30.2* | 94.8* | 45.5* | 4.5 | -1.1 | 5.9
COc1ccc(S(=O)(=O)N2CCOCC2)cc1NC(=O)c1cccc(Cl)c1 | -8.9 | . | . | . | . | .
O=C(c1cscn1)N1CCCC(N2CCN(c3ccc(F)cc3)CC2)C1 (centres undefined) | 1.6 | . | . | . | . | .
COCC(C)NC(=O)NC1(C(F)(F)F)Oc2ccc(Cl)cc2O1 (centres undefined) | 0.7 | 26.4 | 4.6 | 34.7* | 0.5 | 37.7*
COc1cc2ncnc(NCc3ccc(C)o3)c2cc1OC | 9.6 | -4.3 | 3.6 | 3.1 | -0.7 | 0.6
C#CCOC(=O)Nc1cccn(Cc2c(Cl)cccc2Cl)c1=O | 5.0 | -3.7 | 51.4* | 15.2 | 5.7 | 2.1
O=C(Nc1ccnn1C1CCN(Cc2cccc(OCCO)c2)CC1)C1CCOC1 (centres undefined) | 2.0 | . | . | . | . | .
O=C(NCCCCCCNC(=O)N1CCCCCC1)N1CCCCCC1 | 14.5 | -7.2 | 3.4 | 55.2* | -4.2 | 49.8*
O=C(CCSc1nc2ccccc2s1)N/N=C/c1c(O)ccc2ccccc12 | 1.5 | 52.5* | 20.6* | 3.7 | 1.7 | 1.4
